Experimental data reported in ChEMBL document CHEMBL1177862, “Novel effects of glycyrrhetinic acid on the central nervous system tumorigenic progenitor cells: induction of actin disruption and tumor cell-selective toxicity” (Eur J Med Chem, 2010).
Counter-ions that a name gives are not always drawn.

Tests used:
[1] = Antiproliferative activity against mouse SFME cells after 24 hrs by MTT assay; format: cell-based
Outline: (§1)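 Cells were kept in DME/F-12 with insulin, transferrin and EGF on fibronectin-coated dishes at 37 C in 20% O2/5% CO2. They were seeded at 1 x 10^4 cells/well and dosed at half confluency for 24 h. Cell number was read by MTT. Runs were in triplicate, repeated at least three times, as mean SD. IC50 was derived from concentration-response data.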

[2] = Antiproliferative activity against mouse r/m HM-SFME-1 cells after 24 hrs by MTT assay; format: functional, cell-based; outline: as §1
[3] = Antiproliferative activity against mouse r/m HM-SFME-1 cells at 10 uM after 24 hrs by MTT assay; format: functional; outline: as §1
[4] = Induction of F-actin disruption in mouse SFME cells assessed as F-actin extension at IC50 after 8 hrs by confocal laser scanning microscopy; format: functional, cell-based
Outline: (§2)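 After 8 h treatment, cells were fixed in 3.7% formaldehyde/PBS and permeabilized with 0.1% Triton X-100. F-actin was labeled with rhodamine-phalloidin. Slides were mounted in anti-fade medium and imaged by confocal laser scanning or fluorescence microscopy for peripheral F-actin extensions and lamellipodia.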

[5] = Induction of F-actin disruption in mouse r/m HM-SFME-1 cells assessed as disappearance of F-actin extension at IC50 after 8 hrs by confocal laser scanning microscopy; format: functional, cell-based; outline: as §2
[6] = Down regulation of beta-actin protein expression in mouse r/m HM-SFME-1 cells at IC50 after 8 hrs by Western blotting; format: functional, cell-based
Outline: (§3)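 They were run on SDS-PAGE, blotted to nitrocellulose and probed with mouse monoclonal anti-beta-actin, then AP-conjugated anti-mouse IgG1. GAPDH was the loading control. Bands were quantified by densitometry. Values are from at least 3 experiments, Student's t-test.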

[7] = Down regulation of beta-actin protein expression in mouse SFME cells at IC50 after 8 hrs by Western blotting; format: functional, cell-based; outline: as §3

COc1cccc2c1C(=O)c1c(O)c3c(c(O)c1C2=O)C[C@@](O)(C(=O)CO)C[C@@H]3O[C@H]1C[C@H](N)[C@H](O)[C@H](C)O1 [DOXORUBICIN HYDROCHLORIDE]
IC50 [1]: 0.8 µM | IC50 [2]: 64 µM

COc1cc([C@@H]2c3cc4c(cc3[C@@H](O[C@@H]3O[C@@H]5CO[C@@H](C)O[C@H]5[C@H](O)[C@H]3O)[C@H]3COC(=O)[C@H]23)OCO4)cc(OC)c1O [ETOPOSIDE]
IC50 [1]: 0.5 µM | IC50 [2]: 9 µM

CC1(C)[C@@H](O)CC[C@]2(C)[C@H]3C(=O)C=C4[C@@H]5C[C@@](C)(C(=O)O)CC[C@]5(C)CC[C@@]4(C)[C@]3(C)CC[C@@H]12 [ENOXOLONE]
IC50 [1]: 18 µM | IC50 [2]: 7.3 µM | inhibition at 10 µM [3]: > 80% | IC50 [4]: Not Active | IC50 [5]: Active | IC50 [6]: Active | IC50 [7]: Not Active

O=c1[nH]cc(F)c(=O)[nH]1 [FLUOROURACIL]
IC50 [1]: 3.2 µM | IC50 [2]: 48.5 µM

Nc1ccn([C@@H]2O[C@H](CO)[C@@H](O)[C@@H]2O)c(=O)n1 [CYTARABINE]
IC50 [1]: 0.8 µM | IC50 [2]: 33.3 µM
